Experiments:
[1] = Cytotoxicity against human LN-319 cells expressing ENO1 assessed as cell growth inhibition incubated for 6 days by cystal violet staining based analysis; assay type: functional; conditions: LN-319, 144 h
[2] = Stability of compound in phosphate buffer at pH 7 incubated for 3 hrs; assay type: physicochemical; conditions: pH 7, 3 h
Outline: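 Stability followed by 31P NMR in 5 mM phosphate-buffered D2O at pH 7.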

[3] = Prodrug conversion in human plasma assessed as (1-hydroxy-2-oxopiperidin-3-yl) phosphonic acid formation measured after 3 hrs by 31P-NMR analysis; assay type: ADME, cell-free
Outline: (§1)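 Prodrug dissolved in DMSO and added to 80% human serum/plasma with 20% D2O, final 2 mM unless stated otherwise. Samples held at 37 °C between timepoints. Read by 31P NMR (CPD, 500 scans), with 1H–31P HSQC where applicable. Peaks integrated and normalised to the phosphate peak at 0 ppm.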

[4] = Stability of compound in culture media incubated for 72 hrs by 31P-NMR analysis; assay type: physicochemical
Outline: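 Prodrug (final 2 mM unless stated otherwise) in 80% DMEM with 20% D2O, kept at 37 °C between timepoints. Species followed by 31P NMR (CPD, 500 scans).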

[5] = Stability of compound in human serum incubated for 72 hrs by 31P-NMR analysis; assay type: ADME, cell-free; outline: as §1
[6] = Stability of compound in human plasma incubated for 3 hrs by 31P-NMR analysis; assay type: ADME, cell-free; outline: as §1
[7] = Metabolic stability of the compound in human serum measured over 16 hrs by 31P-NMR analysis; assay type: ADME, cell-free; outline: as §1
[8] = Metabolic stability of the compound in human serum measured over 9 hrs by 31P-NMR analysis; assay type: ADME, cell-free; outline: as §1
[9] = Metabolic stability of the compound in human serum measured over 366 hrs by 31P-NMR analysis; assay type: ADME, cell-free; outline: as §1
[10] = tested on: Panel NCI-60 (60 carcinoma cell lines); assay: Cytotoxicity against human NCI-60 cells assessed as reduction in cell viability at 10 uM incubated for […]; assay type: functional
Outline: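 NCI DTP one-dose screen: single 10 μM dose, […], across the 60-line panel (some lines absent when unavailable). Cells kept in RPMI 1640 with 5% FBS and 2 mM L-glutamine, seeded at 5000–40,000 cells/well by doubling time. Percent growth given relative to drug-free untreated control and to cell number at time zero.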

[11] = Metabolic stability of the compound in human serum over 12 hrs by 31P-NMR analysis; assay type: ADME, cell-free; outline: as §1

Structure (SMILES) | IC50 [1] [µM] | further results
CC(C)OC(=O)[C@H](C)NP(=O)(N[C@@H](C)C(=O)OC(C)C)C1CCCN(O)C1=O (some centres not stated) | > 100 | –
N#CCOP(=O)(OC#N)C1CCCN(O)C1=O (configuration not stated) | > 100 | –
O=C1C(P(=O)(NCc2ccccc2)Oc2ccc(F)cc2)CCCN1O (configuration not stated) | > 100 | –
CC(C)C(=O)ON1CCCC(P2(=O)OCc3ccccc3O2)C1=O (configuration not stated) | – | Stability [2]: Stable; Drug metabolism [3]: Metabolite_Detected; Stability [4]: Stable; Stability [5]: Stable; Stability [6]: Unstable
N#CCOP(=O)(NCc1ccccc1)C1CCCN(O)C1=O (configuration not stated) | 0.775 | –
CC(C)OC(=O)[C@H](C)NP(=O)(Oc1ccccc1)C1CCCN(O)C1=O (some centres not stated) | – | Stability [7]: Stable; Stability [8]: Stable; Stability [9]: Stable
CC(C)(C)C(=O)OCOP(N)(=O)C1CCCN(O)C1=O (configuration not stated) | 426 | –
CCCCCCCCCCCCNP(=O)(O)C1CCCN(O)C1=O (configuration not stated) | > 100 | –
CN(C)P(=O)(OCOC(=O)C(C)(C)C)C1CCCN(O)C1=O (configuration not stated) | 12.9 | –
CC(C)(C)C(=O)OCOP(=O)(OCOC(=O)C(C)(C)C)C1CCCN(O)C1=O (configuration not stated) | – | Activity [10]: 7.1%; Stability [11]: Unstable
CNP(=O)(OCOC(=O)C(C)(C)C)C1CCCN(O)C1=O (configuration not stated) | 5.4 | –
O=C1C(P(=O)(O)O)CCCN1O (configuration not stated) | 3000 | –
O=C1C(P(=O)(NCc2ccccc2)OCOC(=O)N2CCC(N3CCCCC3)CC2)CCCN1O (configuration not stated) | > 100 | –
CC(C)(C)C(=O)OCOP(=O)(NCc1cccc(F)c1)C1CCCN(O)C1=O (configuration not stated) | 2.38 | –
CCCCCCCCCCCCCCCCOCCCOP(=O)(O)C1CCCN(O)C1=O (configuration not stated) | – | Activity [10]: 14%

Source: ChEMBL document CHEMBL5104201, “Prodrugs of a 1-Hydroxy-2-oxopiperidin-3-yl Phosphonate Enolase Inhibitor for the Treatment of ENO1-Deleted Cancers” (J Med Chem, 2022)
